ChEMBL document CHEMBL1122501, “Potential antiatherosclerotic agents. 2. (Aralkylamino)- and (alkylamino) benzoic acid analogues of cetaben” (1983)

Experiments:
Rattus norvegicus [1] = assay: In vivo triglyceride lowering activity dosed at 0.10 % of the diet; type: functional
Procedure, shortened: (§1)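 Male CFE or CD-1 Sprague-Dawley rats, 140-150 g; 8 per control group, 4 per test group. Compound mixed into ground chow (w/w) via MeOH-CHCl3 (1:3) solution, solvent evaporated; controls got solvent-treated chow. Fed ad libitum 5 days, food intake monitored, killed fed and bled. Serum sterols and triglycerides by adapted autoanalyzer methods; mean percent of control, Student's t test.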

Rattus norvegicus [2] = assay: In vivo Sterol lowering activity at dose as 0.03 % of the diet; type: functional; procedure, shortened: as §1
Rattus norvegicus [3] = assay: In vivo sterol lowering activity dosed at 0.10 % of the diet; type: functional; procedure, shortened: as §1
Rattus norvegicus [4] = assay: In vivo triglyceride lowering activity, dosed at 0.03 % of the diet; type: functional; procedure, shortened: as §1
[5] = target: T1, Sterol O-acyltransferase 1 (Rattus norvegicus) (UniProt O70536); assay: In vitro inhibitory activity against acyl coenzyme A:cholesterol acyltransferase (ACAT); set-up: concentration or dose not given beside the values; settings: concentration not given here
T1 sequence (whole entry): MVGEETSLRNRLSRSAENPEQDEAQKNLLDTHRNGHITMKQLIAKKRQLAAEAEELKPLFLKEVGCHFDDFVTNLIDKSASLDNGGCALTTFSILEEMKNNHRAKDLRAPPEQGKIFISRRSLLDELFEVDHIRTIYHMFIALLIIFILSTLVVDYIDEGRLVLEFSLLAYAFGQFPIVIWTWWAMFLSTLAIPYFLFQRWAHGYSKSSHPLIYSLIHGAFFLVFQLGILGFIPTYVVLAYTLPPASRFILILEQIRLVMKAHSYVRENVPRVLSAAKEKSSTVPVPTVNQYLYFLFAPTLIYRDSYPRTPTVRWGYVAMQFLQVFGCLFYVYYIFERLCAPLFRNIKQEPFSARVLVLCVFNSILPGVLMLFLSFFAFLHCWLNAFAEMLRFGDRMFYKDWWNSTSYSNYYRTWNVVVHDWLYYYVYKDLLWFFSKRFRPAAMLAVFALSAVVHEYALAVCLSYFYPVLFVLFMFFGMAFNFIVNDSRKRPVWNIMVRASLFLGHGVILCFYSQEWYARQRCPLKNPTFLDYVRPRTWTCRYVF
Procedure, shortened: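 ACAT enzyme from rat adrenal homogenate in 0.2 M KH2PO4 buffer pH 7.4, 1000g 15 min 5 °C supernatant (microsomal fraction). Supernatant + BSA (50 mg/mL) + compound at final 5.2 μg/mL + buffer preincubated 10 min 37 °C; [14C]oleoyl-CoA (0.4 μCi) added, 30 min 37 °C. Lipids extracted, TLC; cholesteryl ester zone counted. Mean % inhibition vs no-compound control; Student's t test.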

Rattus norvegicus [6] = assay: In vivo Sterol lowering activity at dose as 0.01 % of the diet; type: functional; procedure, shortened: as §1
Rattus norvegicus [7] = assay: In vivo Triglyceride lowering activity at dose as 0.01 % of the diet; type: functional; procedure, shortened: as §1
Rattus norvegicus [8] = assay: In vivo Triglyceride lowering activity at dose as 0.025 % of the diet; type: functional; procedure, shortened: as §1
Rattus norvegicus [9] = assay: In vivo triglyceride lowering activity dosed at 0.05 % of the diet; type: functional; procedure, shortened: as §1
Rattus norvegicus [10] = assay: In vivo Sterol lowering activity at dose as 0.025 % of the diet.; type: functional; procedure, shortened: as §1
Rattus norvegicus [11] = assay: In vivo Sterol lowering activity at dose as 0.05 % of the diet; type: functional; procedure, shortened: as §1
Rattus norvegicus [12] = assay: In vivo Triglyceride lowering activity at dose as 0.03 % of the diet.; type: functional; procedure, shortened: as §1
Rattus norvegicus [13] = assay: In vivo triglyceride lowering activity, dosed at 0.01 % of the diet.; type: functional; procedure, shortened: as §1
Rattus norvegicus [14] = assay: In vivo triglyceride lowering activity, dosed at 0.10 % of the diet.; type: functional; procedure, shortened: as §1
Rattus norvegicus [15] = assay: In vivo Sterol lowering activity at dose as 0.05 % of the diet.; type: functional; procedure, shortened: as §1
Rattus norvegicus [16] = assay: In vivo Sterol lowering activity at dose as 0.10 % of the diet.; type: functional; procedure, shortened: as §1

Structure (SMILES)	serum triglycerides, percent of control (Rattus norvegicus [1]) [%]	Diet (Rattus norvegicus [2]) [%]	serum sterol, percent of control (Rattus norvegicus [3]) [%]	serum triglycerides, percent of control (Rattus norvegicus [4]) [%]	inhibition [5] [%]	Diet (Rattus norvegicus [6]) [%]	Diet (Rattus norvegicus [7]) [%]	Diet (Rattus norvegicus [8]) [%]	Diet (Rattus norvegicus [9]) [%]	Diet (Rattus norvegicus [10]) [%]	Diet (Rattus norvegicus [11]) [%]	Diet (Rattus norvegicus [12]) [%]	Diet (Rattus norvegicus [13]) [%]	Diet (Rattus norvegicus [14]) [%]	Diet (Rattus norvegicus [15]) [%]	serum sterol, percent of control (Rattus norvegicus [16]) [%]
O=C(O)c1ccc(NCCCCCCCCCC/C=C/c2cccs2)cc1	<41	<83	<73	<59	< 53	<84	69									
CCOC(=O)c1ccc(NCCCc2ccccc2)cc1	57		79		61			77	56	94	77					
CCCCCCCCc1ccc(CNc2ccc(C(=O)OCC)cc2)s1	<61	90	82	<59	< 32	97	100									
CCOC(=O)c1ccc(NCCCc2ccc(F)cc2)cc1		78	81		25	83						71	90	68		
O=C(O)c1ccc(NCCCCCCCCc2ccccc2)cc1	74	<78	84	56	< 35	90	<54									
CCOC(=O)c1ccc(NCc2ccc(OC)cc2)cc1	48				49			73	62	95					92	94
O=C(O)c1ccc(NCCCc2ccc(OCc3ccccc3)cc2)cc1	60				2			67	69	90					96	93
CCOC(=O)c1ccc(NCCCCCCCCCCCn2ccnc2)cc1	<57	100	89	92	< 72	89	78									
CCCCCCCCCC/C=C/CCCNc1ccc(C(=O)[O-])cc1.[Na+]	<63	93	<82	117		86	112									
CCCCCCCCCCCCCNc1ccc(C(=O)[O-])cc1.[Na+]	<62	90	<76	70		110	<60									
C=C(CCCCCCCCCC)CCCCCNc1ccc(C(=O)O)cc1	<30	<85	<53	<64	< 71	<81	<65									
O=C(O)c1ccc(NCCCCCCCCCCCCc2cccs2)cc1	<42	<81	<70	<50	< 57	85	<59									
CCCCCCCCc1ccc(CCCNc2ccc(C(=O)O)cc2)s1	<57	<92	<78	72	< 27	88	76									
O=C(O)c1ccc(NC/C=C/c2ccccc2)cc1	44	70		43	0	86							85			96
CCCCCCCCCCCCCCCCCCCNc1ccc(C(=O)[O-])cc1.[Na+]	<70	98	98	99		93	102									
CCCCCCCCCCCCCCCCCCNc1ccc(C(=O)[O-])cc1.[Na+]	<52	86	79	<76		<84	90									
Cl.O=C(O)c1ccc(NCCCCCCCCCCCn2ccnc2)cc1	<47	99	113	<48	22	95	74									
CCCCCCCCCCCCCCCCNc1ccc(C(=O)O)cc1 [CETABEN]	<31	<71	<54	<45		<72	<71									
CCCCCCCCCCCCNc1ccc(C(=O)[O-])cc1.[Na+]	<34	92	88	<56		89	<72									
CCOC(=O)c1ccc(NC/C=C/c2ccccc2)cc1	60		84					73	58	92					86	
CCOC(=O)c1ccc(NCCCCCCCCCCc2ccccc2)cc1	<77	<84	<89	<58	< 63	100	77									
C=CCCCCCCCC/C=C/CCCNc1ccc(C(=O)[O-])cc1.[Na+]	87	92	86			88		106	90							
O=C(O)c1ccc(NCc2ccc(-c3ccccc3)cc2)cc1	42				7			61	70	98					98	90
CCCCCCCCCCCc1nc(CNc2ccc(C(=O)O)cc2)c[nH]1.Cl	<70	93	100	<71	19	99	79									
CCCCCCCCCCCCCCCCNc1ccc(C(=O)[O-])cc1.[Na+] [CETABEN SODIUM]	<41	<76	<60	<60		90	<75									
CCCCCCCCc1ccc(CNc2ccc(C(=O)O)cc2)s1	70	<76	<72	70	15	85	82									
